Data set [1] has as its system Mus musculus. Briefly: Percent survival was determined over a period of 30 days after intraperitoneal administration of a dose of 18.8 mg/kg in mice. Format: functional. To be noted: ip, 720 h. The method in brief:
(§1)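 Female C57 B16 mice (18-20 g), groups of 10, dosed ip in water or 10-20% aqueous ethanol (sometimes with Klucel or a Tween). Whole-body 1000-rad γ-irradiation 30 min after dosing. Survival was followed over 30 days, and animals alive beyond 30 days were counted as protected. Testing was done at Walter Reed Army Institute of Research.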

The test system of data set [2] is Mus musculus. Briefly: Percent survival was determined over a period of 30 days after intraperitoneal administration of a dose of 75 mg/kg in mice. Type of data set: functional. Put shortly:
as §1

In data set [3] the test system is Mus musculus. Put plainly: Percent survival was determined over a period of 30 days after intraperitoneal administration of a dose of 37.5 mg/kg in mice. Type of data set: functional. To be noted: ip, 720 h. The method in brief: as §1
Data set [4] is described as follows: Toxic dose was determined after (ip) administration of a dose of 75 mg/kg in mice at 1000-rad-gamma-radiation for 30 mins. Type of data set: toxicity, organism-based. Also noted: dose 75 mg/kg. As to conditions: mouse, in vivo. Put shortly: (§2)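 Drug-toxicity deaths were counted within the radioprotection groups: 10 female C57 B16 mice, dosed by the route stated, then given whole-body 1000-rad γ-irradiation 30 min later. Deaths attributed to compound toxicity occurred before day 5 and were scored separately from the 30-day survival count.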

Data set [5] in a line: Toxic dose was determined after (ip) administration of a dose of 18.8 mg/kg in mice at 1000-rad-gamma-radiation for 30 mins. Format: toxicity, organism-based. Further details: dose 18.8 mg/kg. As to conditions: mouse, in vivo. Put shortly:
as §2

For data set [6], the system named is Mus musculus. Briefly: Percent survival was determined over a period of 30 days after intraperitoneal administration of a dose of 4.7 mg/kg in mice. As to conditions: ip, 720 h. Type of data set: functional. Put shortly:
as §1

Data set [7] deals with Mus musculus. Put plainly: Percent survival was determined over a period of 30 days after intraperitoneal administration of a dose of 9.4 mg/kg in mice. Format: functional. To be noted: ip, 720 h. The method in brief:
as §1

The nature of data set [8]: Toxic dose was determined after (ip) administration of a dose of 37.5 mg/kg in mice at 1000-rad-gamma-radiation for 30 mins. Further details: dose 37.5 mg/kg. To be noted: mouse, in vivo. Type of data set: toxicity, organism-based. Put shortly:
as §2

The species entered for data set [9] is Mus musculus. Put plainly: Percent protective effect was determined in mice using 825 rads for 30 min. Format: functional.
The nature of data set [10]: Toxic dose was determined after (ip) administration of a dose of 9.38 mg/kg in mice at 1000-rad-gamma-radiation for 30 mins. Type of data set: toxicity, organism-based. Further details: dose 9.38 mg/kg. As to conditions: mouse, in vivo. Put shortly: as §2
In data set [11] the test system is Mus musculus. Put plainly: Percent survival was determined over a period of 30 days after intraperitoneal administration of a dose of 2.34 mg/kg in mice. Type of data set: functional. As to conditions: ip, 720 h. Put shortly: as §1
In data set [12] the test system is Mus musculus. Briefly: Percent survival was determined over a period of 30 days after intraperitoneal administration of a dose of 9.38 mg/kg in mice. Format: functional. As to conditions: ip, 720 h. The method in brief:
as §1

The test system of data set [13] is Mus musculus. Briefly: Percent survival was determined over a period of 30 days after intraperitoneal administration of a dose of 4.69 mg/kg in mice. To be noted: ip, 720 h. Type of data set: functional. Put shortly: as §1
Data set [14] relates to Mus musculus. Briefly: Percent protective effect was determined in mice using 825 rads for 30 min after administration of 350 mg/kg. Format: functional.
Data set [15] concerns Mus musculus. Put plainly: Percent protective effect was determined in mice using 1000 rads for 30 min after administration of 25 mg/kg. Format: functional.
The subject of data set [16] is Mus musculus. Briefly: Percent survival was determined over a period of 30 days after intraperitoneal administration of a dose of 150 mg/kg in mice. Type of data set: functional. As to conditions: ip, 720 h. The method in brief:
as §1

Data set [17] can be described thus: Toxic dose was determined after (po) administration of a dose of 300 mg/kg in mice at 1000-rad-gamma-radiation for 30 mins. Format: toxicity, organism-based. As to conditions: mouse, in vivo. Also noted: dose 300 mg/kg. Put shortly:
as §2

Data set [18] is described as follows: Toxic dose was determined after (ip) administration of a dose of 150 mg/kg in mice at 1000-rad-gamma-radiation for 30 mins. Also noted: dose 150 mg/kg. To be noted: mouse, in vivo. Type of data set: toxicity, organism-based. Put shortly:
as §2

Data set [19] has as its system Mus musculus. Briefly: Percent survival was determined over a period of 30 days after oral administration of a dose of 150 mg/kg in mice. Type of data set: functional. To be noted: 720 h. Put shortly: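 Female C57 B16 mice (18-20 g), groups of 10, dosed orally. Whole-body 1000-rad γ-irradiation 30 min after dosing. Percent survival was scored over 30 days, with mice surviving beyond 30 days counted as protected.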

Data set [20] concerns Mus musculus. Briefly: Percent protective effect was determined in mice using 600 rads for 30 min after administration of 100 mg/kg. Type of data set: functional.

The LD50 is the dose expected to kill half of the subjects tested. High values mean lower toxicity, low ones greater toxicity. In the case of `CN(C)CCNC(=Cc1ccc2ccccc2[n+]1C)NCCN(C)C.[I-]`, in the data set with Mus musculus [1], the survival at 18.8 mg/kg turned out to be 0%. In the data set on Mus musculus [2] (Mus musculus, ip, 720 h), this compound yielded a survival at 75 mg/kg of 0%. Further, the survival at 37.5 mg/kg in the data set on Mus musculus [3] amounted to 0%. This compound also yielded a 50% lethal dose (LD50) at 0.5 h in [4] of 90 mg/kg.
`COC(CN/C(=C/c1ccc2ccccc2[n+]1C)SC)OC.[I-]` displayed an LD50 at 0.5 h in data set [5] of 30 mg/kg. This compound came in with a survival at 4.7 mg/kg with Mus musculus [6] of 0%. In addition, the survival at 9.4 mg/kg with Mus musculus [7] was determined as 0%. The same compound came in with a survival at 18.8 mg/kg with Mus musculus [1] of 30%.
Regarding `COCCN/C(=C/c1ccc2ccccc2[n+]1C)SC.[I-]`, the survival at 9.4 mg/kg in the data set with Mus musculus [7] is 0%. Besides, the median lethal dose (LD50) at 0.5 h in data set [8] was 50 mg/kg. In the data set with Mus musculus [1], the survival at 18.8 mg/kg is 0%. This compound also had a survival at 37.5 mg/kg in the data set with Mus musculus [3] of 0%.
For the compound `O=[N+]([O-])c1ccc(CSC(=S)C[n+]2ccccc2)cc1.[Cl-]`, the Protective effect in the data set listed under Mus musculus [9] is reported as 33%.
Take `CS/C(=C\c1ccc2cc(C)ccc2[n+]1C)N1CCOCC1.[I-]`: the 50% lethal dose (LD50) at 0.5 h in data set [10] was found to be 15 mg/kg. The compound further returned a survival at 2.34 mg/kg in the data set with Mus musculus [11] of 0%. The compound also displayed a survival at 9.38 mg/kg in the data set with Mus musculus [12] of 60%. Further, in the data set on Mus musculus [13], the survival at 4.69 mg/kg stood at 0%.
`N#CC(C#N)=C([S-])[S-].[K+].[K+]` displayed a Protective effect in the data set on Mus musculus [14] greater than 25%.
`CS/C(=C\c1cccc[n+]1C)N1CCN(C)CC1.[I-]` came in with an LD50 at 0.5 h in data set [5] of 60 mg/kg. This compound also displayed a survival at 4.7 mg/kg in the data set with Mus musculus [6] of 0%. Also, the survival at 9.4 mg/kg in the data set with Mus musculus [7] is 0%. The survival at 18.8 mg/kg with Mus musculus [1] is 10%.
In turn, `N#CC(C#N)=C([S-])[S-].[Zn+2]` came in with a Protective effect in the data set with Mus musculus [15] of less than 25%.
On to `NC(=O)c1ccc[n+](CC(=S)[S-])c1`, for which the Protective effect in the data set filed under Mus musculus [9] is reported as greater than 45%.
The same measure, in the same setting: in the case of `C=CCSC(=S)C[n+]1ccccc1.[Cl-]` it was greater than 17%.
`CS/C(=C\c1ccc2ccccc2[n+]1C)NCCCO.[I-]` registered a survival at 9.4 mg/kg in the data set with Mus musculus [7] of 0%. In data set [8], this compound yielded an LD50 at 0.5 h of 50 mg/kg. Moreover, the survival at 18.8 mg/kg in the data set on Mus musculus [1] is 0%. Further, the survival at 37.5 mg/kg in the data set on Mus musculus [3] stood at 0%.
Turning to `CSC(=Cc1ccc2ccccc2[n+]1C)SC.[I-]`, the survival at 150 mg/kg in the data set on Mus musculus [16] is 60%; with Mus musculus [19] it was 10%. For the same compound, the median lethal dose (LD50) at 0.5 h is greater than 300 mg/kg in data set [17] and 300 mg/kg in data set [18]. The Survival in the data set on Mus musculus [2] (75 mg/kg) is given as 0%. For the same compound, the survival at 37.5 mg/kg with Mus musculus [3] amounted to 0%.
As for `CCOC(=O)C(C#N)=C([S-])[S-].[K+].[K+]`, in the data set with Mus musculus [20], the Protective effect amounted to 50%.
`CSC(=Cc1cccc[n+]1C)SC.[I-]` came in with an LD50 at 0.5 h in data set [5] of 30 mg/kg. This compound came in with a survival at 4.7 mg/kg in the data set on Mus musculus [6] of 0%. In the data set with Mus musculus [7], this compound gave a survival at 9.4 mg/kg of 0%. The survival at 18.8 mg/kg with Mus musculus [1] was determined as 50%.

The record behind these values is ChEMBL document CHEMBL1123594, “Antiradiation compounds. 20. 1-Methylquinolinium(and pyridinium)-2-dithioacetic acid derivatives” (J Med Chem, 1987).
